Results from different studies.
Protocols differ between the studies behind these lines.
Read-out: ABTS scavenging

| SMILES | technique | IC50 |
| --- | --- | --- |
| O=C(Cc1c[nH]c2ccccc12)Nc1cccc(I)c1 | – | 1.15 µM |
| CCOC(=O)c1cc(O)c(O)c(O)c1 | absorbance | 17.7 µM |
| Clc1ccc2[nH]c(-c3ccccc3OCc3ccccc3)nc2c1 | absorbance | 1.78 µM |
| Cc1cc(C(C)(C)C)c(O)c(C(C)(C)C)c1 | – | 6.99 µg/mL |
| O=C1O[C@H]([C@@H](O)CO)C(O)=C1O | – | 1.4 µg/mL |
| O=C(Cc1c[nH]c2ccccc12)Nc1ccc(Cl)cc1 | – | 0.46 µM |
| Fc1ccc2[nH]c(-c3cccc(OCc4ccccc4)c3)nc2c1 | absorbance | 1.85 µM |
| O=c1oc2c(O)c(O)cc3c(=O)oc4c(O)c(O)cc1c4c23 | absorbance | 5.76 µM |
| COc1ccc(-c2nc3cc([N+](=O)[O-])ccc3[nH]2)cc1OCc1ccccc1 | absorbance | 1.76 µM |
| CCCCCCCCOc1ccc(NC(=O)Cc2c[nH]c3ccccc23)cc1 | – | 1.8 µM |
| COC(=O)c1cc(O)c(O)c(O)c1 | absorbance | 14.2 µM |
| CCCCOc1ccc(NC(=O)Cc2c[nH]c3ccccc23)cc1 | – | 1.78 µM |
| O=c1c(O[C@@H]2O[C@H](CO)[C@@H](O)[C@H](O)[C@H]2O)c(-c2ccc(O)c(O)c2)oc2cc(O)cc(O)c12 | absorbance | 6.51 µM |
| O=C(Cc1c[nH]c2ccccc12)Nc1ccc(F)cc1F | – | 1.31 µM |
| Cc1cc2nc(-c3ccccc3OCc3ccccc3)[nH]c2cc1C | absorbance | 1.78 µM |
